The target of series [1] is T1, Cannabinoid receptor 1 (Homo sapiens, UniProt P21554). Type of series: cell-based, CHO.
The target in series [2] is T1, Cannabinoid receptor 1. The series is described as follows: In vitro cannabinoid receptor 1 antagonism of [3H]arachidonic acid release by CHO cells. Type of series: functional, cell-based. The conditions noted are these: read-out: pA2 (converted).
For series [3], the target named is Cannabinoid receptor 2 (Homo sapiens, UniProt P34972). Description: In vitro displacement of CP-55940 binding to human CB2 receptor expressed in CHO cells. Type of series: cell-based. An outline of the steps: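 Radioligand binding on CHO cells stably expressing recombinant human CB2 receptor; affinity given as Ki (nM).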
Cannabinoid receptor 2, sequence (P34972 whole entry): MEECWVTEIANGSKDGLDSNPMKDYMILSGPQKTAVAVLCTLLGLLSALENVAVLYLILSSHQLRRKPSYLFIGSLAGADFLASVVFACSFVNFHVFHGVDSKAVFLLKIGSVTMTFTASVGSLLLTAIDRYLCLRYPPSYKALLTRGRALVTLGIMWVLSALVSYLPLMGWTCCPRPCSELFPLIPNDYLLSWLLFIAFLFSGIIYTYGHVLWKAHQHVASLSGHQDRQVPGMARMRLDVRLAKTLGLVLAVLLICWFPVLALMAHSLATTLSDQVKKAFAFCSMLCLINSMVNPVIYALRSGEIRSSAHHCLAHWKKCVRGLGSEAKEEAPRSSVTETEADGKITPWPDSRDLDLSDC
Series [4] relates to Mus musculus. Description: In vivo effective dose to produce antagonism of CB agonist (WIN-55212) induced hypothermia in mouse.
Series [5] has as its system Rattus norvegicus. The series is described as follows: In vivo effective dose to produce antagonism of CB agonist (CP-55940) induced hypotension in rat.
Series [6] deals with ATP-dependent translocase ABCB1 (Homo sapiens, UniProt P08183). Description: Membrane passage was expressed as mean percentage of compound transported from bottom to top and from top to bottom at 3 hr after adding the compound. It counts as functional.
ATP-dependent translocase ABCB1, sequence (P08183 whole entry): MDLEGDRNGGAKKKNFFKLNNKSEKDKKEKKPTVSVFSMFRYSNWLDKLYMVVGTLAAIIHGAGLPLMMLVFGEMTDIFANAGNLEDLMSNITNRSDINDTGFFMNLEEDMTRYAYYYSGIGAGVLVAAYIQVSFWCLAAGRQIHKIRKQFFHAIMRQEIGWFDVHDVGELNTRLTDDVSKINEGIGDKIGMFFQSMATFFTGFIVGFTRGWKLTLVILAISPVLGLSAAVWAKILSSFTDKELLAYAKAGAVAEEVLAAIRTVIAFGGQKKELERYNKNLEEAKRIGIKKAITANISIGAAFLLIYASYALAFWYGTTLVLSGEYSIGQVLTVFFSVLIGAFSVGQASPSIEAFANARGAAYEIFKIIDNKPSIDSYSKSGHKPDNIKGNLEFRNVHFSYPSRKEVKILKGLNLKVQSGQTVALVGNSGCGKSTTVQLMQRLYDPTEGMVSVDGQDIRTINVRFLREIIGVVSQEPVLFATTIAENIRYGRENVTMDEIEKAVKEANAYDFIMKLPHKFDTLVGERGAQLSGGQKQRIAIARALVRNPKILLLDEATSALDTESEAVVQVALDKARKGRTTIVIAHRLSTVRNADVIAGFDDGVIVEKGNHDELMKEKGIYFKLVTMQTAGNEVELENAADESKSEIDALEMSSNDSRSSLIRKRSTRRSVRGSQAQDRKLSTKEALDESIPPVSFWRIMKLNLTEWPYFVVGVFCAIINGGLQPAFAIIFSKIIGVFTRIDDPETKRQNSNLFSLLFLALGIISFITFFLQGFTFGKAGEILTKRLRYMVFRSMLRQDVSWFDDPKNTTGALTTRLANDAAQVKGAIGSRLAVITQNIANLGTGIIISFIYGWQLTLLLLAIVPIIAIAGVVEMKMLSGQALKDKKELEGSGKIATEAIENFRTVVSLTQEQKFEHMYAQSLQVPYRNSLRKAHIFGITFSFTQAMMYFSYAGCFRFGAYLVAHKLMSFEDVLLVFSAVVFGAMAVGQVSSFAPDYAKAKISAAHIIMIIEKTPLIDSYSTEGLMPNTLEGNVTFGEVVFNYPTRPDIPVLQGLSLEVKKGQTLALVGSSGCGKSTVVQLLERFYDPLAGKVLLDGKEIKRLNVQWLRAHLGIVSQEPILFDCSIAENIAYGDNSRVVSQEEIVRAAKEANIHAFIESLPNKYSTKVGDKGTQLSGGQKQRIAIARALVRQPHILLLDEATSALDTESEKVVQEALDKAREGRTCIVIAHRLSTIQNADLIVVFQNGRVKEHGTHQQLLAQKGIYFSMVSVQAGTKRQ
For series [7], the target named is P-glycoprotein (ABCB1) (Homo sapiens, UniProt P08183). The series is described as follows: P-glycoprotein (Pgp) factor was expressed as the ratio ofthe bottom to top transport and top to bottom transport. Type of series: functional. Conditions: not told.
P-glycoprotein (ABCB1), sequence (P08183 whole entry): as above

Structures are written as SMILES. A value given as a limit tells only on which side of the number the result lay.

T1 sequence (P21554 whole entry): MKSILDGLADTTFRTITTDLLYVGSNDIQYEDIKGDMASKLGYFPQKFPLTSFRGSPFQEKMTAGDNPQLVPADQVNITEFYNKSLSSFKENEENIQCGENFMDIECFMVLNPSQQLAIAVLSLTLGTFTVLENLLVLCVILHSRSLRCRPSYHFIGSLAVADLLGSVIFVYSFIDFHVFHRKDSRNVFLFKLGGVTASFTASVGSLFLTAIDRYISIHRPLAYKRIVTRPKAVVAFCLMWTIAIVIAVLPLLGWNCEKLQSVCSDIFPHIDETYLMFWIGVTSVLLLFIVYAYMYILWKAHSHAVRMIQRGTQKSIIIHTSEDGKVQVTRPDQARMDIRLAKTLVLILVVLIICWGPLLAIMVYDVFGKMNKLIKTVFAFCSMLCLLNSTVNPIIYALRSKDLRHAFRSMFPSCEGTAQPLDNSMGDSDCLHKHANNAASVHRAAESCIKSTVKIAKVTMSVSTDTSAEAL

One may read the Ki as a measure of affinity in units of concentration, obtained from inhibition or displacement. High values mean weaker binding, low ones tighter binding. As for `O=C(NN1CCCCC1)c1nc(-c2ccc(Cl)cc2)c(-c2ccc(Cl)cc2Cl)s1`, the Ki in series [1] is more than 1 µM; in series [3] it was 4.67 µM. For the same molecule, the Kb in series [2] is 0.0631 µM.

Take `Cc1c(C(=O)NC2CCCCCC2)nc(-c2ccc(Cl)cc2Cl)n1-c1ccc(Cl)cc1`: the Ki came to 0.035 µM in series [1] and 0.349 µM in series [3].

Regarding `Cc1c(C(=O)NN2CCCCCC2)nc(-c2ccc(Cl)cc2Cl)n1-c1ccc(Cl)cc1`, the Ki in series [1] was determined as 0.064 µM; in series [3], 0.505 µM. The Kb in series [2] is 0.002 µM.

As to `N#Cc1c(C(=O)NN2CCCCC2)nc(-c2ccc(Cl)cc2Cl)n1-c1ccc(Cl)cc1`, the Ki in series [1] came out at 0.03 µM; in series [3] it was 1.59 µM.

In the case of `Cc1c(C(=O)NC2CCCCC2)nc(-c2ccc(Cl)cc2Cl)n1-c1ccc(Cl)cc1`, the Ki was found to be 0.035 µM in series [1] and 0.16 µM in series [3]. In addition, in series [2], the Kb is 0.000794 µM.

`Cc1c(C(=O)NC2CC3CCC2C3)nc(-c2ccc(Cl)cc2Cl)n1-c1ccc(Cl)cc1` (stereo not given): the figures for the Ki in series [1] and in series [3] were 0.019 µM and 0.054 µM, respectively. Besides, in series [2], the Kb was 0.000794 µM.

With `Cc1c(C(=O)NN2CCOCC2)nc(-c2ccc(Cl)cc2Cl)n1-c1ccc(Cl)cc1`, the inhibition constant Ki in series [1] was 0.197 µM; in series [3] it was 3.3 µM.

For orientation: ED50 means the dose at which the effect has come halfway, by size or by number of responders. As for `O=C(NN1CCCCC1)c1cn(-c2ccc(Cl)cc2)c(-c2ccc(Cl)cc2Cl)n1`, the Ki in series [1] came out at 0.023 µM; in series [3], 0.542 µM. Moreover, the LED in series [4] was more than 30 mg/kg. Further, in series [5], the ED50 came to 11.7 mg/kg.

`Cc1c(C(=O)NN2CCCC2)nc(-c2ccc(Cl)cc2Cl)n1-c1ccc(Cl)cc1`: the Ki was 0.027 µM in series [1] and 0.774 µM in series [3].

For `Cc1c(C(=O)NN2CCCCC2)nn(-c2ccc(Cl)cc2Cl)c1-c1ccc(Cl)cc1` [RIMONABANT], in series [4], the LED stood at 3 mg/kg. In series [6], this molecule showed a Transport of 17.2%. The same molecule returned an ED50 in series [5] of 3.2 mg/kg.

With `O=C(NN1CCCCC1)c1nc(-c2ccc(Cl)cc2Cl)n(-c2ccc(Cl)cc2)c1Cl`, the results for the Ki in series [1] and in series [3] were 0.027 µM and 0.823 µM, respectively. For the same molecule, the Kb in series [2] was 0.00316 µM.

For `Cc1c(C(=O)N2CCC(O)CC2)nc(-c2ccc(Cl)cc2Cl)n1-c1ccc(Cl)cc1`, in series [3], the Ki came out at 3.96 µM.

As to `Cc1c(C(=O)NN2CCCCC2)nc(-c2ccc(Cl)cc2Cl)n1-c1ccc(C(F)(F)F)cc1`, the Ki in series [1] is 0.029 µM; in series [3] it was 0.634 µM. Also, the Kb in series [2] is 0.00251 µM.

Turning to `O=C(NN1CCCCC1)c1nc(-c2ccc(Cl)cc2Cl)n(-c2ccc(Cl)cc2)c1Br`, the Ki in series [1] came to 0.023 µM; in series [3] it was 0.746 µM. The Kb in series [2] is 0.00398 µM.

On to `Cc1c(C(=O)N[C@H]2CC[C@H](O)CC2)nc(-c2ccc(Cl)cc2Cl)n1-c1ccc(Cl)cc1`, for which the Ki in series [1] is 0.399 µM; in series [3], 3.47 µM. Further, the Kb in series [2] was 0.0501 µM.

Take `Cc1c(C(=O)NN2CCCCC2)nc(-c2ccc(Cl)cc2Cl)n1-c1ccc(Cl)cn1`: the Ki in series [3] came out at 0.758 µM.

In general, efflux ratio refers to a quotient of directional permeabilities that is used to spot active efflux. For `Cl.Cl.O=C(NN1CCCCC1)c1nc(-c2ccc(Cl)cc2Cl)n(-c2ccc(Cl)cc2)n1`, the Ki in series [1] was determined as 0.356 µM; in series [3], 3.56 µM. For the same molecule, the Kb in series [2] was 0.00501 µM. Besides, the efflux ratio in series [7] is 1.5. The LED in series [4] was more than 30 mg/kg. Moreover, the Transport in series [6] worked out at 28.3%. In series [5], this molecule had an ED50 of 23.6 mg/kg.

On to `CCc1c(C(=O)NN2CCCCC2)nc(-c2ccc(Cl)cc2Cl)n1-c1ccc(Cl)cc1`, for which the figures for the Ki in series [1] and in series [3] were 0.014 µM and 0.43 µM, respectively. The Kb in series [2] is 0.001 µM. The molecule further registered an LED in series [4] of 30 mg/kg. Further, the ED50 in series [5] turned out to be 15.8 mg/kg.

Take `Cc1c(C(=O)NN2CC3CCCC3C2)nc(-c2ccc(Cl)cc2Cl)n1-c1ccc(Cl)cc1` (stereo not given): the figures for the Ki in series [1] and in series [3] were 0.04 µM and 1.41 µM, respectively.

Consider `CCN(CC)C(=O)c1nc(-c2ccc(Cl)cc2Cl)n(-c2ccc(Cl)cc2)c1C`, for which the Ki in series [1] worked out at 0.828 µM; in series [3], 2.52 µM. Moreover, the Kb in series [2] was 0.0398 µM.

Regarding `O=C(NN1CCCCC1)c1nc(-c2ccc(Cl)cc2Cl)n(-c2ccc(Cl)cc2)c1CF`, the Ki was 0.036 µM in series [1] and 0.906 µM in series [3]. Further, in series [2], the Kb is 0.00126 µM.

As to `Cc1c(C(=O)NOC(C)(C)C)nc(-c2ccc(Cl)cc2Cl)n1-c1ccc(Cl)cc1`, the Ki was found to be 0.333 µM in series [1] and 0.242 µM in series [3]. In series [2], the Kb is 0.00631 µM.

For the molecule `Cc1c(C(=O)N2CCc3ccccc3C2)nc(-c2ccc(Cl)cc2Cl)n1-c1ccc(Cl)cc1`, the Ki was 0.034 µM in series [1] and 0.696 µM in series [3].

As for `Cc1c(C(=O)NCc2ccc(C(F)(F)F)cc2)nc(-c2ccc(Cl)cc2Cl)n1-c1ccc(Cl)cc1`, the Ki in series [1] came to 0.171 µM; in series [3], 1.98 µM.

Turning to `COc1ccc(-n2c(-c3ccc(Cl)cc3Cl)nc(C(=O)NN3CCCCC3)c2C)cc1`, the Ki in series [1] turned out to be 0.106 µM; in series [3] it was 0.326 µM. Also, the Kb in series [2] was 0.002 µM.

As for `Cc1c(C(=O)NN2CCCCC2)nc(-c2ccc(Cl)cc2Cl)n1-c1ccc(Br)cc1`, the Ki in series [1] is 0.06 µM; in series [3], 0.489 µM. The Kb in series [2] was 0.00316 µM.

In the case of `Cc1c(C(=O)NN2CCCCC2)nc(-c2ccc(Cl)cc2)n1-c1ccc(Cl)cc1Cl`, the Ki in series [1] was determined as 0.403 µM; in series [3], 0.208 µM. The Kb in series [2] was 0.02 µM. Also, the ED50 in series [5] is more than 30 mg/kg.

Consider `Cc1c(C(=O)NC2CCCC2)nc(-c2ccc(Cl)cc2Cl)n1-c1ccc(Cl)cc1`, for which the Ki in series [1] came out at 0.033 µM; in series [3], 0.357 µM.

As to `O=C(NN1CCCCC1)c1nc(-c2ccc(Cl)cc2Cl)c(-c2ccc(Cl)cc2)s1`, the Ki turned out to be 0.227 µM in series [1] and 5.84 µM in series [3]. The Kb in series [2] is 0.00794 µM. For the same molecule, the efflux ratio in series [7] was 1.7. Also, the Transport in series [6] was 8.3%. The ED50 in series [5] is more than 30 mg/kg.

For `O=C(NN1CCCCC1)c1nc(-c2ccc(Cl)cc2)n(-c2ccc(Cl)cc2Cl)n1`, the Ki in series [1] is 0.382 µM; in series [3], 5.44 µM. Also, the Kb in series [2] was 0.0251 µM.

Consider `Cc1c(C(=O)OC(C)(C)C)nc(-c2ccc(Cl)cc2Cl)n1-c1ccc(Cl)cc1`, for which the Ki in series [1] worked out at 0.094 µM; in series [3], 0.815 µM. Moreover, the Kb in series [2] is 0.00251 µM.

`Cc1c(C(=O)NN2CCCCC2)nc(-c2ccc(Cl)cc2Cl)n1-c1ccc(F)cc1`: the figures for the Ki in series [1] and in series [3] were 0.052 µM and 0.765 µM, respectively.

As for `Cc1c(C(=O)NN2CCCCC2)nc(-c2ccc(Cl)cc2Cl)n1-c1ccc(Cl)cc1`, in series [2], the Kb is 0.00251 µM. In addition, the efflux ratio in series [7] worked out at 1.2. The same molecule gave an LED in series [4] of 10 mg/kg. The Transport in series [6] is reported as 24.2%. Further, in series [5], the 50% effect level (ED50) was put at a dose of 2.4 mg/kg. For the same molecule, in series [3], the Ki is 0.608 µM.

Values taken from ChEMBL document CHEMBL1145197 (J Med Chem, 2005).
